Data: ChEMBL document CHEMBL2331225, “Structure-based design, synthesis and evaluation of novel anthra[1,2-d]imidazole-6,11-dione derivatives as telomerase inhibitors and potential for cancer polypharmacology” (Eur J Med Chem, 2013)
Values belong to the compound of their own block, whether it stands above or below them. Activity calls are given as the source filed them. The calls are words filed in the database; no cut-off is given here.

Tests used:
[1] = molecular target: T1, Telomerase reverse transcriptase (Homo sapiens, UniProt O14746); assay: Inhibition of TERT transcriptional activity in human H1299 cells assessed SEAP activity at 1 uM incubated for 24 hrs by SEAP assay; type: cell-based; parameters: scale not given: the % may be the effect or the level left
How it was run: (§1)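 H1299 stable clones carry the hTERT promoter (−3338 to +1 bp) upstream of SEAP, introduced by electroporation and selected with G418. About 2 × 10³ cells per well were grown 24 h at 37 °C, given fresh medium, then drug for 24 h. Collected media were heated at 65 °C for 10 min, mixed with equal SEAP buffer (2 M diethanolamine, 1 mM MgCl₂, 20 mM L-homoarginine) and p-nitrophenyl phosphate at 12 mM final.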

[2] = Cytotoxicity against human H1299 cells assessed as cell viability at 100 uM after 48 hrs by MTT assay; type: functional; details: NCI-H1299, 48 h, read-out: Activity
How it was run: (§2)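 H1299 cells at about 2 × 10³ per well were grown 24 h at 37 °C in 5% CO₂. Compounds were dissolved in DMSO just before use and diluted into complete medium. After 48 h exposure, MTT was added for 4 h at 37 °C, then lysis buffer (20% SDS, 50% DMF) for 16 h at 37 °C. Absorbance was read at 550 nm.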

[3] = Cytotoxicity against human H1299 cells assessed as cell viability at 10 uM after 48 hrs by MTT assay; type: functional; details: NCI-H1299, 48 h, read-out: Activity; how it was run: as §2
[4] = Cytotoxicity against human H1299 cells assessed as cell viability at 1 uM after 48 hrs by MTT assay; type: functional; details: NCI-H1299, 48 h, read-out: Activity; how it was run: as §2
[5] = molecular target: T1, Telomerase reverse transcriptase; assay: Inhibition of TERT activity in human H1299 cells homogenates incubated for 5 mins at 100 uM by TRAP assay; type: cell-free
How it was run: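 Telomerase-active extracts were prepared from H1299 cells, and lysate protein was measured against BSA standards. Compounds were tested in the TRAP assay, with RNase A-treated extracts as negative controls.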

[6] = tested on: PC-3; assay: Growth inhibition of human PC3 cells after 48 hrs by SRB assay; type: functional, cell-based; details: PC-3, 48 h
How it was run: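 PC-3 cells were seeded in medium with 5% FBS; after 24 h a plate was fixed with 10% TCA as T₀. Vehicle (0.1% DMSO) or compound was given for 48 h, then cells were TCA-fixed, stained with 0.4% SRB in 1% acetic acid, solubilized in 10 mM Trizma base and read at 515 nm. IC₅₀ is the concentration halving the protein increase seen in controls.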

[7] = molecular target: T1, Telomerase reverse transcriptase; assay: Inhibition of TERT transcriptional activity in human H1299 cells assessed SEAP activity at 10 uM incubated for 24 hrs by SEAP assay; type: cell-based; parameters: scale not given: the % may be the effect or the level left; how it was run: as §1
[8] = molecular target: T1, Telomerase reverse transcriptase; assay: Inhibition of TERT transcriptional activity in human H1299 cells assessed SEAP activity at 100 uM incubated for 24 hrs by SEAP assay; type: cell-based; parameters: scale not given: the % may be the effect or the level left; how it was run: as §1

T1 sequence (O14746 whole entry): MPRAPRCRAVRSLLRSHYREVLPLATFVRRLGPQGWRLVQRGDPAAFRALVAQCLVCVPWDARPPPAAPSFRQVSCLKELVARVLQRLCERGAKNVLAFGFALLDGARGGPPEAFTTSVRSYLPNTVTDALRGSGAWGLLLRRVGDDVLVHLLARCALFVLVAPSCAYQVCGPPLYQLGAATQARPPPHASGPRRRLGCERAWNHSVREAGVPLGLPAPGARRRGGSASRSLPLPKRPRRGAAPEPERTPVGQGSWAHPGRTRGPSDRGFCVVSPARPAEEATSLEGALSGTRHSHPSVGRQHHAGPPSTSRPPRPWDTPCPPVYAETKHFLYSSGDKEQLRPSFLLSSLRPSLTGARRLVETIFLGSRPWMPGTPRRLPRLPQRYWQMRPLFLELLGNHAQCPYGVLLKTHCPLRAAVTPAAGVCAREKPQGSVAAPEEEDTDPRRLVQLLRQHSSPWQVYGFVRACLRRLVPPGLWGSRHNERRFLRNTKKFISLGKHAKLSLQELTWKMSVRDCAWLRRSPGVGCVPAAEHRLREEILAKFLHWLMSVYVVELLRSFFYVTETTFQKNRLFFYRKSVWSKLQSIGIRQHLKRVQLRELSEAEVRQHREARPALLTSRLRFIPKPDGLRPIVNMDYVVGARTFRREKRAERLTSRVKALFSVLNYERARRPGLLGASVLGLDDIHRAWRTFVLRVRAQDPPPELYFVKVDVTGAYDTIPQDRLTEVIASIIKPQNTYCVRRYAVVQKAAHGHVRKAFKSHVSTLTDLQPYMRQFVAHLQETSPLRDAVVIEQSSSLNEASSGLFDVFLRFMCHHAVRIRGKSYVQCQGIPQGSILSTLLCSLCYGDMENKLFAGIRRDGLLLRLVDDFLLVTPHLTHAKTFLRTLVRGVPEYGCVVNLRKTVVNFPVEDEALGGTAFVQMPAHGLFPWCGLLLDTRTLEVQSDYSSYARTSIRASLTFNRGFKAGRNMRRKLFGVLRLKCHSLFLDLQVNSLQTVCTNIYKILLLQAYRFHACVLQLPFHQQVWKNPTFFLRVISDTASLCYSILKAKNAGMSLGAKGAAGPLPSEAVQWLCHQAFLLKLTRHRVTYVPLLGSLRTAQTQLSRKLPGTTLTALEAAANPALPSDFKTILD

Activity [1]: 106% | TERT inhibition (active/not active) [5]: inactive | IC50 [6]: 12.1 µM | Activity [7]: 86% | Activity [8]: 12%
SMILES: O=C1c2ccccc2C(=O)c2c1ccc1nc(CN3CCSC3)[nH]c21
viability at 100 µM [2]: 5% | viability at 10 µM [3]: 76% | viability at 1 µM [4]: 89%

Activity [1]: 84% | TERT inhibition (active/not active) [5]: inactive | IC50 [6]: 8.8 µM | Activity [7]: 45% | Activity [8]: 0%
SMILES: CN(C)Cc1nc2ccc3c(c2[nH]1)C(=O)c1ccccc1C3=O
viability at 100 µM [2]: 0% | viability at 10 µM [3]: 64% | viability at 1 µM [4]: 99%

Activity [1]: 52% | TERT inhibition (active/not active) [5]: inactive | IC50 [6]: 7.6 µM | Activity [7]: 8% | Activity [8]: 2%
SMILES: O=C1c2ccccc2C(=O)c2c1ccc1nc(CNCc3ccc(C(F)(F)F)cc3)[nH]c21
viability at 100 µM [2]: 0% | viability at 10 µM [3]: 11% | viability at 1 µM [4]: 74%

Activity [1]: 75% | TERT inhibition (active/not active) [5]: inactive | IC50 [6]: 22.5 µM | Activity [7]: 75% | Activity [8]: 1%
SMILES: O=C1c2ccccc2C(=O)c2c1ccc1nc(CNCc3ccc4c(c3)OCO4)[nH]c21
viability at 100 µM [2]: 14% | viability at 10 µM [3]: 103% | viability at 1 µM [4]: 109%

Activity [1]: 87% | TERT inhibition (active/not active) [5]: inactive | IC50 [6]: 12.8 µM | Activity [7]: 17% | Activity [8]: 0%
SMILES: C=CCN1CCN(Cc2nc3ccc4c(c3[nH]2)C(=O)c2ccccc2C4=O)CC1
viability at 100 µM [2]: 0% | viability at 10 µM [3]: 45% | viability at 1 µM [4]: 86%

Activity [1]: 103% | TERT inhibition (active/not active) [5]: inactive | IC50 [6]: 16.7 µM | Activity [7]: 78% | Activity [8]: 0%
SMILES: O=C1c2ccccc2C(=O)c2c1ccc1nc(CN3CCN(c4ccccc4F)CC3)[nH]c21
viability at 100 µM [2]: 15% | viability at 10 µM [3]: 77% | viability at 1 µM [4]: 88%

Activity [1]: 99% | TERT inhibition (active/not active) [5]: inactive | Activity [8]: 18%
SMILES: Nc1ccc2c(c1N)C(=O)c1ccccc1C2=O
viability at 100 µM [2]: 39% | viability at 10 µM [3]: 95% | viability at 1 µM [4]: 105%

Continued, compound first:

SMILES: O=C1c2ccccc2C(=O)c2c1ccc1nc(CCN3CCN(c4ccccn4)CC3)[nH]c21
Activity [1]: 88% | viability at 100 µM [2]: 57% | viability at 10 µM [3]: 93% | viability at 1 µM [4]: 98% | TERT inhibition (active/not active) [5]: inactive | IC50 [6]: > 30 µM | Activity [7]: 63% | Activity [8]: 1%

SMILES: O=C1c2ccccc2C(=O)c2c1ccc1nc(CN3CCN(Cc4ccccc4)CC3)[nH]c21
Activity [1]: 98% | viability at 100 µM [2]: 13% | viability at 10 µM [3]: 51% | viability at 1 µM [4]: 93% | TERT inhibition (active/not active) [5]: inactive | IC50 [6]: > 30 µM | Activity [7]: 11% | Activity [8]: 0%

SMILES: O=C1c2ccccc2C(=O)c2c1ccc1nc(CN3CCSCC3)[nH]c21
Activity [1]: 115% | viability at 100 µM [2]: 1% | viability at 10 µM [3]: 77% | viability at 1 µM [4]: 92% | TERT inhibition (active/not active) [5]: inactive | IC50 [6]: 6.7 µM | Activity [7]: 77% | Activity [8]: 5%

SMILES: CN(Cc1nc2ccc3c(c2[nH]1)C(=O)c1ccccc1C3=O)CC1OCCO1
Activity [1]: 90% | viability at 100 µM [2]: 28% | viability at 10 µM [3]: 90% | viability at 1 µM [4]: 104% | TERT inhibition (active/not active) [5]: inactive | IC50 [6]: 21 µM | Activity [7]: 69% | Activity [8]: 7%

SMILES: O=C1c2ccccc2C(=O)c2c1ccc1nc(CCl)[nH]c21
Activity [1]: 69% | viability at 100 µM [2]: 0% | viability at 10 µM [3]: 0% | viability at 1 µM [4]: 82% | TERT inhibition (active/not active) [5]: inactive | IC50 [6]: 5.1 µM | Activity [7]: 0% | Activity [8]: 3%

SMILES: O=C1c2ccccc2C(=O)c2c1ccc1nc(CN(Cc3ccccn3)Cc3ccccn3)[nH]c21
Activity [1]: 86% | viability at 100 µM [2]: 0% | viability at 10 µM [3]: 13% | viability at 1 µM [4]: 101% | TERT inhibition (active/not active) [5]: inactive | IC50 [6]: 6.4 µM | Activity [7]: 0% | Activity [8]: 0%
